Test results as given in ChEMBL document CHEMBL4334487, “Cytotoxic Microcolin Lipopeptides from the Marine Cyanobacterium Moorea producens” (J Nat Prod, 2019).

System: NCI-H460
Experiment: Cytotoxicity against human NCI-H460 cells assessed as reduction in cell viability incubated for 48 hrs by MTT assay
Format: functional, cell-based
Settings: NCI-H460, 48 h
Method in brief: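 H-460 non-small-cell lung carcinoma cells in RPMI-1640 with 10% FBS and 1% penicillin/streptomycin, used within 28 passages per frozen batch. Seeded at 3.33 × 10^4 cells/mL, adhered 24 h, then treated 48 h. Ten concentrations from 30 μM down by 0.3164-fold serial dilution; 1% DMSO negative control, doxorubicin positive control.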

`CCCC[C@@H](C)C[C@@H](C)C(=O)N(C)[C@@H](CC(C)C)C(=O)N[C@H](C(=O)N(C)[C@H](C(=O)N1C[C@@H](O)C[C@H]1C(=O)O)C(C)C)[C@@H](C)OC(C)=O` was tested. Which IC50 did it give?
The IC50 was 510 nM.

Which IC50 does the source give for `CCCC[C@@H](C)C[C@@H](C)C(=O)N(C)[C@@H](CC(C)C)C(=O)N[C@H](C(=O)N[C@H](C(=O)N1CCC[C@H]1C(=O)N1C(=O)C=C[C@@H]1C)C(C)C)[C@@H](C)OC(C)=O` here?
Its IC50 is 69 nM.

Which IC50 does the source give for `CCCC[C@@H](C)C[C@@H](C)C(=O)N(C)[C@@H](CC(C)C)C(=O)N[C@H](C(=O)N(C)[C@H](C(=O)N1CCC[C@H]1C(=O)N1C(=O)C=C[C@@H]1C)C(C)C)[C@@H](C)OC(C)=O` here?
Its IC50 is 910 nM.

With `CCCC[C@@H](C)C[C@@H](C)C(=O)N(C)[C@@H](CC(C)C)C(=O)N[C@H](C(=O)N(C)[C@H](C(=O)N1CCC[C@H]1C(=O)N1C(=O)CC[C@@H]1C)C(C)C)[C@@H](C)O` as the compound, how does the IC50 read?
Its IC50 is greater than 30000 nM.

How did the IC50 turn out when `CCCC[C@@H](C)C[C@@H](C)C(=O)N(C)[C@@H](CC(C)C)C(=O)N[C@H](C(=O)N(C)[C@H](C(=O)N1C[C@@H](O)C[C@H]1C(=O)N1C(=O)CC[C@@H]1C)C(C)C)[C@@H](C)O` was run?
The IC50 was 2000 nM.

`CCCC[C@@H](C)C[C@@H](C)C(=O)N(C)[C@@H](CC(C)C)C(=O)N[C@H](C(=O)N(C)[C@H](C(=O)N1C[C@@H](O)C[C@H]1C(=O)N1C(=O)C=C[C@@H]1C)C(C)C)[C@@H](C)O` was tested. Which IC50 did it give?
Its IC50 is 75 nM.

For `CCCC[C@@H](C)C[C@@H](C)C(=O)N(C)[C@@H](C=C(C)C)C(=O)N[C@H](C(=O)N(C)[C@H](C(=O)N1C[C@@H](O)C[C@H]1C(=O)N1C(=O)C=C[C@@H]1C)C(C)C)[C@@H](C)O`, which IC50 is on record?
Its IC50 is 160 nM.

With `CCCC[C@@H](C)C[C@@H](C)C(=O)N(C)[C@@H](CC(C)C)C(=O)N[C@H](C(=O)N(C)[C@H](C(=O)N1CCC[C@H]1C(=O)N1C(=O)CC[C@@H]1C)C(C)C)[C@@H](C)OC(C)=O` as the compound, how does the IC50 read?
The IC50 was 5000 nM.

For `CCCC[C@@H](C)C[C@@H](C)C(=O)N(C)[C@@H](CC(C)C)C(=O)N[C@H](C(=O)N(C)[C@H](C(=O)N1CCC[C@H]1C(=O)N1C(=O)C=C[C@@H]1C)C(C)C)[C@@H](C)O`, which IC50 is on record?
The IC50 was 650 nM.

How did the IC50 turn out when `CCCC[C@@H](C)C[C@@H](C)C(=O)N(C)[C@@H](CC(C)C)C(=O)N[C@H](C(=O)N(C)[C@H](C(=O)N1C[C@@H](O)C[C@H]1C(=O)N1C(=O)C=C[C@@H]1C)C(C)C)[C@@H](C)OC(C)=O` was run?
Its IC50 is 6 nM.

Which IC50 does the source give for `CCCC[C@@H](C)C[C@@H](C)C(=O)N(C)[C@@H](C=C(C)C)C(=O)N[C@H](C(=O)N(C)[C@H](C(=O)N1CCC[C@H]1C(=O)N1C(=O)C=C[C@@H]1C)C(C)C)[C@@H](C)OC(C)=O` here?
The IC50 was 1000 nM.

With `CCCCCC[C@@H](C)C(=O)N(C)[C@@H](CC(C)C)C(=O)N[C@H](C(=O)N(C)[C@H](C(=O)N1C[C@@H](O)C[C@H]1C(=O)N1C(=O)C=C[C@@H]1C)C(C)C)[C@@H](C)OC(C)=O` as the compound, how does the IC50 read?
The IC50 was 47 nM.

How did the IC50 turn out when `CCCC[C@@H](C)C[C@@H](C)C(=O)N(C)[C@@H](CC(C)C)C(=O)N[C@H](C(=O)N(C)[C@H](C(=O)N1C[C@@H](O)C[C@H]1C(=O)N1C(=O)C=C[C@@H]1C)C(C)C)[C@@H](C)OC(=O)CC` was run?
Its IC50 is 200 nM.

How did the IC50 turn out when `CCCC[C@@H](C)C[C@@H](C)C(=O)N(C)[C@@H](CC(C)C)C(=O)N[C@H](C(=O)N(C)[C@H](C(=O)N1C[C@@H](O)C[C@H]1C(=O)N1C(=O)CC[C@@H]1C)C(C)C)[C@@H](C)OC(C)=O` was run?
Its IC50 is 2800 nM.

With `CCCC[C@@H](C)C[C@@H](C)C(=O)N(C)[C@@H](C=C(C)C)C(=O)N[C@H](C(=O)N(C)[C@H](C(=O)N1C[C@@H](O)C[C@H]1C(=O)N1C(=O)C=C[C@@H]1C)C(C)C)[C@@H](C)OC(C)=O` as the compound, how does the IC50 read?
The IC50 was 37 nM.

How did the IC50 turn out when `CCCCCC[C@@H](C)C(=O)N(C)[C@@H](CC(C)C)C(=O)N[C@H](C(=O)N(C)[C@H](C(=O)N1CCC[C@H]1C(=O)N1C(=O)C=C[C@@H]1C)C(C)C)[C@@H](C)OC(C)=O` was run?
Its IC50 is 550 nM.

For `COc1cccc2c1C(=O)c1c(O)c3c(c(O)c1C2=O)C[C@@](O)(C(=O)CO)C[C@@H]3O[C@H]1C[C@H](N)[C@H](O)[C@H](C)O1` [DOXORUBICIN], which IC50 is on record?
Its IC50 is 180 nM.
